In PubChem BioAssay AID1296 (Columbia University Molecular Screening Center, 2008):
Out of some 130,000 compounds screened, about 1,000 (0.77%) were called active. Another 1% or so got no clear call; they are omitted.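 The calls were made as follows: active = activation at 2 µM above a set limit, confirmed on inspection of the cell images; inconclusive = above the set limit but not confirmed on image inspection; inactive = the rest.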 The sample as a whole holds a higher share of actives than the screen did.

experiment: insulin gene promoter stimulation in islet cells – imaging, TRM-6 cells, eGFP reporter, cell count, primary screen (AID 1296); details: at 2 µM; activation: stronger effect = higher value, plate-scaled: unstimulated 0, stimulated control 100; normalized cell count: measured here: cell count (toxicity);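 as to activation: share of cells whose green reporter signal exceeds an intensity cutoff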
Method in brief: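 Test system: human fetal islet-derived TRM-6 cells with tamoxifen-inducible insulin promoter–eGFP reporter. Compound dosing: 2 µM final, single concentration. Incubation: tamoxifen pre-incubation 15 h overnight, then compound exposure 48 h at 37 °C. Signal: fixed-cell fluorescence microscopy, eGFP plus Hoechst.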

Structure (SMILES)	activation	normalized cell count [%]
COC(=O)Cc1c(O)ccn(Cc2cccc(C(F)(F)F)c2)c1=O	2.86% (inactive)	159
CCC1SC(CC)C(=O)N(CC(=O)NC2CCCCC2)C1=O (stereo not drawn)	-8.33% (inactive)	80.9
Cc1nn(-c2ccccc2)c(C)c1NC(=O)COc1ccc(Cl)cc1Cl	3.7% (inactive)	120
O=C(Nc1ccccc1F)c1ccc(Cn2cc(Br)cn2)cc1	0% (inactive)	118
CCOC(=O)c1c(NC(=O)C2CC=CCC2C(=O)O)sc(C)c1CC (stereo not drawn)	-5.88% (inactive)	110
O=C(CN(c1ccccc1)S(=O)(=O)c1ccc(Cl)cc1)Nc1ccccc1C(=O)N1CCCC1	93.5% (active)	74.8
CCN(CC)C(=O)CSc1ncnc2c1cnn2-c1ccccc1	392% (inactive)	43.6
Cc1cc(C(=O)OCC(=O)Nc2nnc(C(C)C)s2)c2ccccc2n1	0% (inactive)	93.8
Cn1c(SCC(=O)N2CCCc3ccccc32)nc2ccccc2c1=O	57.1% (inactive)	100
CCN1/C(=C\c2ccc3ccccc3[n+]2CC)Sc2cc(C)ccc21	567% [fluoresces] (active)	15.3
Cc1cc(C)cc(NC(=O)c2cccc(NC(=O)C3C4CC5OC(=O)C3C5C4)c2)c1 (stereo not drawn)	76.7% (active)	85.6
